In brackets after ≈: the same amount, converted by molar mass. Activity calls are given as the source filed them. The rule behind the calls is not given here.
What was measured:
Kluyveromyces marxianus [1] = experiment: Antifungal activity against Kluyveromyces fragilis NRRL 2415 after 24 hrs by broth micro dilution method; assay type: functional; details: NRRL 2415, 24 h
How it was run: (§1)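 Broth microdilution was run in cation-adjusted Mueller Hinton Broth. Compounds were dissolved in DMSO at 2 mg mL^-1 and serially diluted two-fold. Yeast precultures were grown in Malt Extract Broth for 48 h. The final inoculum was about 10⁶ cfu mL^-1, and plates were incubated at 37 °C for 24 h. The MIC was read from this series.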

A549 [2] = experiment: Cytotoxicity against human A549 cells assessed as cell viability at 1 uM after 24 hrs by MTT assay; assay type: functional; details: A549, 24 h, read-out: Activity
How it was run: (§2)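 Cells were seeded at 3.10³–5.10³ per well in RPMI 1640 with 10% FBS, 4 mM L-glutamine and penicillin/streptomycin, then held 24 h at 37 °C under 5% CO₂. Ligands (DMSO, final 0.5% v/v) were added at 0.1–100 for 24 or 48 h. MTT was added for 4 h and dissolved in 50% DMF/5% SDS. A570 was read, and cytotoxicity was calculated as 100×(OD treated/OD untreated).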

[3] = Cytotoxicity against human 23132/87 cells assessed as cell viability at 100 uM after 48 hrs by MTT assay; assay type: functional; details: 23132-87, 48 h, read-out: Activity; how it was run: as §2
Klebsiella pneumoniae [4] = experiment: Antibacterial activity against Klebsiella pneumoniae UC57 after 24 hrs by broth micro dilution method; assay type: functional; details: UC57, 24 h
A549 [5] = experiment: Induction of apoptosis in human A549 cells assessed as change in nuclear appearance at 100 uM after 24 hrs by hoechst nuclear staining; assay type: functional, cell-based
How it was run: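 Cells grown in 6-well plates were treated for 24 h, washed three times in PBS and fixed in ice-cold methanol for 10 min. They were stained with Hoechst 33258 for 5 min, destained in double-distilled water for 5 min and examined by fluorescence microscopy. Untreated and DMSO-treated cells served as controls.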

Klebsiella pneumoniae [6] = experiment: Antibacterial activity against Klebsiella pneumoniae UC57 after 24 hrs by agar disk diffusion assay; assay type: functional
How it was run: (§3)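 Disk diffusion with sterile 6 mm discs loaded with DMSO solutions of the test agents and placed on inoculated agar. Bacteria were pre-grown in Nutrient Broth at 30 °C for 24 h, and plates were incubated at 35 °C for 24 h. Each plate carried a reference antibiotic disc matched to the organism, and a DMSO-only solvent control was run.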

[7] = tested on: Mycolicibacterium smegmatis; experiment: Antibacterial activity against Mycobacterium smegmatis CCM 2067 after 24 hrs by agar disk diffusion assay; assay type: functional; how it was run: as §3
Pseudomonas aeruginosa [8] = experiment: Antibacterial activity against Pseudomonas aeruginosa ATCC 27853 after 24 hrs by broth micro dilution method; assay type: functional; details: ATCC 27853, 24 h
[9] = Cytotoxicity against human 23132/87 cells assessed as cell viability at 10 uM after 24 hrs by MTT assay; assay type: functional; details: 23132-87, 24 h, read-out: Activity; how it was run: as §2
Candida albicans [10] = experiment: Antifungal activity against Candida albicans ATCC 10231 after 24 hrs by broth micro dilution method; assay type: functional; details: ATCC 10231, 24 h; how it was run: as §1
Micrococcus luteus [11] = experiment: Antibacterial activity against Micrococcus luteus La 2971 after 24 hrs by broth micro dilution method; assay type: functional; details: La 2971, 24 h
Listeria monocytogenes = experiment: Antibacterial activity against Listeria monocytogenes ATCC 15313 after 24 hrs by broth micro dilution method; assay type: functional; details: ATCC 15313, 24 h
Bacillus cereus [12] = experiment: Antibacterial activity against Bacillus cereus ATCC 7064 after 24 hrs by agar disk diffusion assay; assay type: functional; how it was run: as §3
[13] = Cytotoxicity against human 23132/87 cells assessed as cell viability at 1 uM after 24 hrs by MTT assay; assay type: functional; details: 23132-87, 24 h, read-out: Activity; how it was run: as §2
[14] = tested on: Hanseniaspora guilliermondii; experiment: Antifungal activity against Hanseniaspora guilliermondii DSM 3432 after 72 hrs by agar disk diffusion assay; assay type: functional
How it was run: (§4)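 Sterile 6 mm paper discs were loaded with ligand solution freshly prepared in DMSO and placed on inoculated agar. The inoculum came from broth cultures: bacteria in Nutrient Broth at 30 °C for 24 h, yeasts in Malt Extract Broth for 48 h. Plates were incubated at 35 °C for 24 h (bacteria) or 25 °C for 72 h (yeasts). A DMSO solvent control and a reference antibiotic disc were included on each plate.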

A549 [15] = experiment: Cytotoxicity against human A549 cells assessed as cell viability at 0.1 uM after 48 hrs by MTT assay; assay type: functional; details: A549, 48 h, read-out: Activity; how it was run: as §2
Debaryomyces hansenii = experiment: Antifungal activity against Debaryomyces hansenii DSM 70238 after 72 hrs by agar disk diffusion assay; assay type: functional; how it was run: as §4
Bacillus cereus [16] = experiment: Antibacterial activity against Bacillus cereus ATCC 7064 after 24 hrs by broth micro dilution method; assay type: functional; details: ATCC 7064, 24 h
A549 [17] = experiment: Cytotoxicity against human A549 cells assessed as cell viability at 10 uM after 24 hrs by MTT assay; assay type: functional; details: A549, 24 h, read-out: Activity; how it was run: as §2
A549 [18] = experiment: Cytotoxicity against human A549 cells assessed as cell viability at 10 uM after 48 hrs by MTT assay; assay type: functional; details: A549, 48 h, read-out: Activity; how it was run: as §2
A549 [19] = experiment: Cytotoxicity against human A549 cells assessed as cell viability at 100 uM after 48 hrs by MTT assay; assay type: functional; details: A549, 48 h, read-out: Activity; how it was run: as §2
A549 [20] = experiment: Induction of apoptosis in human A549 cells assessed as DNA fragmentation at 100 uM after 24 hrs by DNA fragmentation assay; assay type: functional, cell-based
How it was run: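 10 × 10⁴ cells were seeded in 6-well plates and treated with ligand for 24 h. Cells were then collected and washed in PBS, and DNA was extracted with a kit. Extracts were run on 1.5% agarose alongside a 100 bp marker, an untreated control and DMSO-treated controls, and ladders were visualized under UV.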

Staphylococcus aureus [21] = experiment: Antibacterial activity against Staphylococcus aureus ATCC 6538 after 24 hrs by agar disk diffusion assay; assay type: functional; how it was run: as §3
Proteus vulgaris = experiment: Antibacterial activity against Proteus vulgaris ATCC 8427 after 24 hrs by agar disk diffusion assay; assay type: functional; how it was run: as §3
[22] = Cytotoxicity against human 23132/87 cells assessed as cell viability at 0.1 uM after 24 hrs by MTT assay; assay type: functional; details: 23132-87, 24 h, read-out: Activity; how it was run: as §2
A549 [23] = experiment: Cytotoxicity against human A549 cells assessed as cell viability at 0.1 uM after 24 hrs by MTT assay; assay type: functional; details: A549, 24 h, read-out: Activity; how it was run: as §2
[24] = Cytotoxicity against human 23132/87 cells assessed as cell viability at 100 uM after 24 hrs by MTT assay; assay type: functional; details: 23132-87, 24 h, read-out: Activity; how it was run: as §2
[25] = tested on: Hanseniaspora guilliermondii; experiment: Antifungal activity against Hanseniaspora guilliermondii DSM 3432 after 24 hrs by broth micro dilution method; assay type: functional; details: DSM 3432, 24 h; how it was run: as §1
A549 [26] = experiment: Cytotoxicity against human A549 cells assessed as cell viability at 100 uM after 24 hrs by MTT assay; assay type: functional; details: A549, 24 h, read-out: Activity; how it was run: as §2
Micrococcus luteus [27] = experiment: Antibacterial activity against Micrococcus luteus La 2971 after 24 hrs by agar disk diffusion assay; assay type: functional; how it was run: as §3
Candida albicans [28] = experiment: Antifungal activity against Candida albicans ATCC 10231 after 72 hrs by agar disk diffusion assay; assay type: functional; how it was run: as §4
Kluyveromyces marxianus [29] = experiment: Antifungal activity against Kluyveromyces fragilis NRRL 2415 after 72 hrs by agar disk diffusion assay; assay type: functional; how it was run: as §4
Escherichia coli = experiment: Antibacterial activity against Escherichia coli ATCC 11230 after 24 hrs by broth micro dilution method; assay type: functional; details: ATCC 11230, 24 h
Staphylococcus aureus [30] = experiment: Antibacterial activity against Staphylococcus aureus ATCC 6538 after 24 hrs by broth micro dilution method; assay type: functional; details: ATCC 6538, 24 h
Pseudomonas aeruginosa [31] = experiment: Antibacterial activity against Pseudomonas aeruginosa ATCC 27853 after 24 hrs by agar disk diffusion assay; assay type: functional; how it was run: as §3
A549 [32] = experiment: Cytotoxicity against human A549 cells assessed as cell viability at 1 uM after 48 hrs by MTT assay; assay type: functional; details: A549, 48 h, read-out: Activity; how it was run: as §2

In the case of `O=C1CCSSCCC(=O)Nc2nc(nc(-c3ccccc3)n2)NC(=O)CCSSCCC(=O)Nc2nc(nc(-c3ccccc3)n2)N1`, the MIC (Kluyveromyces marxianus [1]) is reported as 1.56 µg/mL (≈ 2.16 µM), the viability at 1 µM (A549 [2]) is reported as > 86% and the viability at 100 µM [3] is reported as > 86%. For the same molecule, the MIC (Klebsiella pneumoniae [4]) was 6.25 µg/mL (≈ 8.65 µM), the Activity (A549 [5]) was “inactive” and the “inhibition zone (IZ)” value (Klebsiella pneumoniae [6]) was 16 mm. For the same molecule, the “inhibition zone (IZ)” value [7] was 11 mm, the MIC (Pseudomonas aeruginosa [8]) was 25 µg/mL (≈ 34.6 µM) and the viability at 10 µM [9] was > 86%. The MIC (Candida albicans [10]) was 3.12 µg/mL (≈ 4.32 µM), the MIC (Micrococcus luteus [11]) was 6.25 µg/mL (≈ 8.65 µM) and the MIC (Listeria monocytogenes) was 25 µg/mL (≈ 34.6 µM). The “inhibition zone (IZ)” value (Bacillus cereus [12]) was 15 mm, the viability at 1 µM [13] was > 86% and the “inhibition zone (IZ)” value [14] was 22 mm. For the same molecule, the viability at 0.1 µM (A549 [15]) was > 86%, the “inhibition zone (IZ)” value (Debaryomyces hansenii) was 22 mm and the MIC (Bacillus cereus [16]) was 6.25 µg/mL (≈ 8.65 µM). For the same molecule, the viability at 10 µM (A549 [17]) was > 86%, the viability at 10 µM (A549 [18]) was > 86% and the viability at 100 µM (A549 [19]) was > 86%. For the same molecule, the Activity (A549 [20]) was “inactive”, the “inhibition zone (IZ)” value (Staphylococcus aureus [21]) was 12 mm and the “inhibition zone (IZ)” value (Proteus vulgaris) was 13 mm. The viability at 0.1 µM [22] was > 86%, the viability at 0.1 µM (A549 [23]) was > 86% and the viability at 100 µM [24] was > 86%. For the same molecule, the MIC [25] was 1.56 µg/mL (≈ 2.16 µM), the viability at 100 µM (A549 [26]) was > 86% and the “inhibition zone (IZ)” value (Micrococcus luteus [27]) was 17 mm. For the same molecule, the “inhibition zone (IZ)” value (Candida albicans [28]) was 19 mm, the “inhibition zone (IZ)” value (Kluyveromyces marxianus [29]) was 21 mm and the MIC (Escherichia coli) was 25 µg/mL (≈ 34.6 µM). For the same molecule, the MIC (Staphylococcus aureus [30]) was 12.5 µg/mL (≈ 17.3 µM), the “inhibition zone (IZ)” value (Pseudomonas aeruginosa [31]) was 11 mm and the viability at 1 µM (A549 [32]) was > 86%.

For `O=C1CSSCC(=O)Nc2nc(nc(-c3ccccc3)n2)NC(=O)CSSCC(=O)Nc2nc(nc(-c3ccccc3)n2)N1`, the MIC (Kluyveromyces marxianus [1]) was 1.56 µg/mL (≈ 2.34 µM), the viability at 1 µM (A549 [2]) was > 86% and the viability at 100 µM [3] was > 86%. For the same molecule, the MIC (Klebsiella pneumoniae [4]) was 6.25 µg/mL (≈ 9.37 µM), the Activity (A549 [5]) was “inactive” and the “inhibition zone (IZ)” value (Klebsiella pneumoniae [6]) was 15 mm. For the same molecule, the “inhibition zone (IZ)” value [7] was 10 mm, the MIC (Pseudomonas aeruginosa [8]) was 25 µg/mL (≈ 37.5 µM) and the viability at 10 µM [9] was > 86%. For the same molecule, the MIC (Candida albicans [10]) was 3.12 µg/mL (≈ 4.69 µM), the MIC (Micrococcus luteus [11]) was 3.12 µg/mL (≈ 4.69 µM) and the MIC (Listeria monocytogenes) was 25 µg/mL (≈ 37.5 µM). The “inhibition zone (IZ)” value (Bacillus cereus [12]) was 17 mm, the viability at 1 µM [13] was > 86% and the “inhibition zone (IZ)” value [14] was 20 mm. The viability at 0.1 µM (A549 [15]) was > 86%, the “inhibition zone (IZ)” value (Debaryomyces hansenii) was 21 mm and the MIC (Bacillus cereus [16]) was 3.12 µg/mL (≈ 4.69 µM). For the same molecule, the viability at 10 µM (A549 [17]) was > 86%, the viability at 10 µM (A549 [18]) was > 86% and the viability at 100 µM (A549 [19]) was > 86%. For the same molecule, the Activity (A549 [20]) was “inactive”, the “inhibition zone (IZ)” value (Staphylococcus aureus [21]) was 14 mm and the “inhibition zone (IZ)” value (Proteus vulgaris) was 11 mm. For the same molecule, the viability at 0.1 µM [22] was > 86%, the viability at 0.1 µM (A549 [23]) was > 86% and the viability at 100 µM [24] was > 86%. For the same molecule, the MIC [25] was 1.56 µg/mL (≈ 2.34 µM), the viability at 100 µM (A549 [26]) was > 86% and the “inhibition zone (IZ)” value (Micrococcus luteus [27]) was 18 mm. For the same molecule, the “inhibition zone (IZ)” value (Candida albicans [28]) was 19 mm, the “inhibition zone (IZ)” value (Kluyveromyces marxianus [29]) was 19 mm and the MIC (Escherichia coli) was 25 µg/mL (≈ 37.5 µM). The MIC (Staphylococcus aureus [30]) was 12.5 µg/mL (≈ 18.7 µM), the “inhibition zone (IZ)” value (Pseudomonas aeruginosa [31]) was 11 mm and the viability at 1 µM (A549 [32]) was > 86%.

— ChEMBL document CHEMBL1156002, “Synthesis, Raman, FT-IR, NMR spectroscopic characterization, antimicrobial activity, cytotoxicity and DNA binding of new mixed aza-oxo-thia macrocyclic compounds” (2009)
